Reference: ChEMBL document CHEMBL1944580, “Synthesis of novel sulfonamide-1,2,4-triazoles, 1,3,4-thiadiazoles and 1,3,4-oxadiazoles, as potential antibacterial and antifungal agents. Biological evaluation and conformational analysis studies” (2012)
≈ marks a conversion by molar mass, not a printed value.

What was measured:
Staphylococcus aureus [1] = experiment: Antibacterial activity against Staphylococcus aureus ATCC 6538 after 24 hrs by micro dilution method; format: functional; conditions: ATCC 6538, 24 h
How it was run: (§1)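 Microdilution MIC in 96-well plates. Bacterial suspensions adjusted in sterile saline to 1.0 × 10^5 CFU/ml, giving 1.0 × 10^4 cfu per well in LB broth. Compounds tested at up to 1 mg/ml. Plates incubated 24 h. MIC taken as the lowest concentration with no visible growth under a binocular microscope. OD at 655 nm was also read against a blank and the positive control. Streptomycin and ampicillin were the positive controls.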

Bacillus cereus [2] = experiment: Antibacterial activity against Bacillus cereus clinical isolate after 24 hrs by micro dilution method; format: functional; how it was run: as §1
Micrococcus flavus [3] = experiment: Antibacterial activity against Micrococcus flavus ATCC 10240 after 24 hrs by micro dilution method; format: functional; conditions: ATCC 10240, 24 h; how it was run: as §1
Listeria monocytogenes [4] = experiment: Antibacterial activity against Listeria monocytogenes NCTC 7973 after 24 hrs by micro dilution method; format: functional; conditions: NCTC 7973, 24 h; how it was run: as §1
Pseudomonas aeruginosa [5] = experiment: Antibacterial activity against Pseudomonas aeruginosa ATCC 27853 after 24 hrs by micro dilution method; format: functional; conditions: ATCC 27853, 24 h; how it was run: as §1
Enterobacter cloacae [6] = experiment: Antibacterial activity against Enterobacter cloacae human isolate after 24 hrs by micro dilution method; format: functional; how it was run: as §1
Salmonella typhimurium [7] = experiment: Antibacterial activity against Salmonella Typhimurium ATCC 13311 after 24 hrs by micro dilution method; format: functional, Salmonella enterica subsp. enterica serovar Typhimurium; conditions: Salmonella enterica, ATCC 13311, 24 h; how it was run: as §1
Escherichia coli [8] = experiment: Antibacterial activity against Escherichia coli ATCC 35210 after 24 hrs by micro dilution method; format: functional; conditions: ATCC 35210, 24 h; how it was run: as §1
Staphylococcus aureus [9] = experiment: Antibacterial activity against Staphylococcus aureus ATCC 6538 treated for 24 hrs followed by sub-cultivated for 72 hrs by micro dilution method; format: functional
How it was run: (§2)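 2 µl from each well was serially subcultured into 100 µl fresh broth per well and incubated a further 72 h. MBC is the lowest concentration with no visible growth, taken as 99.5% killing of the original inoculum. Streptomycin and ampicillin were the positive controls.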

Bacillus cereus [10] = experiment: Antibacterial activity against Bacillus cereus clinical isolate treated for 24 hrs followed by sub-cultivated for 72 hrs by micro dilution method; format: functional; how it was run: as §2
Micrococcus flavus [11] = experiment: Antibacterial activity against Micrococcus flavus ATCC 10240 treated for 24 hrs followed by sub-cultivated for 72 hrs by micro dilution method; format: functional; how it was run: as §2
Listeria monocytogenes [12] = experiment: Antibacterial activity against Listeria monocytogenes NCTC 7973 treated for 24 hrs followed by sub-cultivated for 72 hrs by micro dilution method; format: functional; how it was run: as §2
Pseudomonas aeruginosa [13] = experiment: Antibacterial activity against Pseudomonas aeruginosa ATCC 27853 treated for 24 hrs followed by sub-cultivated for 72 hrs by micro dilution method; format: functional; how it was run: as §2
Enterobacter cloacae [14] = experiment: Antibacterial activity against Enterobacter cloacae human isolate treated for 24 hrs followed by sub-cultivated for 72 hrs by micro dilution method; format: functional; how it was run: as §2
Salmonella typhimurium [15] = experiment: Antibacterial activity against Salmonella Typhimurium ATCC 13311 treated for 24 hrs followed by sub-cultivated for 72 hrs by micro dilution method; format: functional, Salmonella enterica subsp. enterica serovar Typhimurium; conditions: Salmonella enterica; how it was run: as §2
Escherichia coli [16] = experiment: Antibacterial activity against Escherichia coli ATCC 35210 treated for 24 hrs followed by sub-cultivated for 72 hrs by micro dilution method; format: functional; how it was run: as §2
Talaromyces funiculosus [17] = experiment: Antifungal activity against Penicillium funiculosum ATCC 36839 after 72 hrs by serial dilution method; format: functional; conditions: ATCC 36839, 72 h
How it was run: (§3)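 Modified microdilution MIC. Spores were washed from malt agar cultures with sterile 0.85% saline containing 0.1% Tween 80 and adjusted to about 1.0 × 10^5 per 100 µl well in malt broth. Compounds were dissolved in DMSO (1 mg/ml). Plates incubated 72 h at 28 °C. MIC is the lowest concentration with no visible growth under a binocular microscope. Bifonazole and ketoconazole were the references.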

Penicillium ochrochloron [18] = experiment: Antifungal activity against Penicillium ochrochloron ATCC 9112 after 72 hrs by serial dilution method; format: functional; conditions: ATCC 9112, 72 h; how it was run: as §3
Trichoderma viride [19] = experiment: Antifungal activity against Trichoderma viride IAM 5061 after 72 hrs by serial dilution method; format: functional; conditions: IAM 5061, 72 h; how it was run: as §3
Aspergillus fumigatus [20] = experiment: Antifungal activity against Aspergillus fumigatus human isolate after 72 hrs by serial dilution method; format: functional; how it was run: as §3
Aspergillus niger [21] = experiment: Antifungal activity against Aspergillus niger ATCC 6275 after 72 hrs by serial dilution method; format: functional; conditions: ATCC 6275, 72 h; how it was run: as §3
Aspergillus flavus [22] = experiment: Antifungal activity against Aspergillus flavus ATCC 9643 after 72 hrs by serial dilution method; format: functional; conditions: ATCC 9643, 72 h; how it was run: as §3
Aspergillus versicolor [23] = experiment: Antifungal activity against Aspergillus versicolor ATCC 11730 after 72 hrs by serial dilution method; format: functional; conditions: ATCC 11730, 72 h; how it was run: as §3
Fulvia fulva [24] = experiment: Antifungal activity against Fulvia fulva after 72 hrs by serial dilution method; format: functional; how it was run: as §3
Talaromyces funiculosus [25] = experiment: Antifungal activity against Penicillium funiculosum ATCC 36839 treated for 72 hrs followed by sub-cultivated for 5 days by serial dilution method; format: functional
How it was run: (§4)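 MFC obtained after the 72 h, 28 °C malt-broth microdilution (spore inoculum about 1.0 × 10^5 per well, compounds from 1 mg/ml DMSO). 2 µl was serially subcultured into 100 µl broth per well and incubated a further 5 days at 28 °C. MFC is the lowest concentration with no visible growth, taken as 99.5% killing of the original inoculum.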

Penicillium ochrochloron [26] = experiment: Antifungal activity against Penicillium ochrochloron ATCC 9112 treated for 72 hrs followed by sub-cultivated for 5 days by serial dilution method; format: functional; how it was run: as §4
Trichoderma viride [27] = experiment: Antifungal activity against Trichoderma viride IAM 5061 treated for 72 hrs followed by sub-cultivated for 5 days by serial dilution method; format: functional; how it was run: as §4
Aspergillus fumigatus [28] = experiment: Antifungal activity against Aspergillus fumigatus human isolate treated for 72 hrs followed by sub-cultivated for 5 days by serial dilution method; format: functional; how it was run: as §4
Aspergillus niger [29] = experiment: Antifungal activity against Aspergillus niger ATCC 6275 treated for 72 hrs followed by sub-cultivated for 5 days by serial dilution method; format: functional; how it was run: as §4
Aspergillus flavus [30] = experiment: Antifungal activity against Aspergillus flavus ATCC 9643 treated for 72 hrs followed by sub-cultivated for 5 days by serial dilution method; format: functional; how it was run: as §4
Aspergillus versicolor [31] = experiment: Antifungal activity against Aspergillus versicolor ATCC 11730 treated for 72 hrs followed by sub-cultivated for 5 days by serial dilution method; format: functional; how it was run: as §4
Fulvia fulva [32] = experiment: Antifungal activity against Fulvia fulva treated for 72 hrs followed by sub-cultivated for 5 days by serial dilution method; format: functional; how it was run: as §4

Compound | MIC (Staphylococcus aureus [1]) [µM] | MIC (Bacillus cereus [2]) [µM] | MIC (Micrococcus flavus [3]) [µM] | MIC (Listeria monocytogenes [4]) [µM] | MIC (Pseudomonas aeruginosa [5]) [µM] | MIC (Enterobacter cloacae [6]) [µM] | MIC (Salmonella typhimurium [7]) [µM] | MIC (Escherichia coli [8]) [µM] | MBC (Staphylococcus aureus [9]) [µM] | MBC (Bacillus cereus [10]) [µM] | MBC (Micrococcus flavus [11]) [µM] | MBC (Listeria monocytogenes [12]) [µM] | MBC (Pseudomonas aeruginosa [13]) [µM] | MBC (Enterobacter cloacae [14]) [µM] | MBC (Salmonella typhimurium [15]) [µM] | MBC (Escherichia coli [16]) [µM] | MIC (Talaromyces funiculosus [17]) [µM] | MIC (Penicillium ochrochloron [18]) [µM] | MIC (Trichoderma viride [19]) [µM] | MIC (Aspergillus fumigatus [20]) [µM] | also measured
CCCn1c(Cc2cc(OC)c(OC)cc2S(=O)(=O)N(C)C)n[nH]c1=S | 500 (≈ 200 µg/mL) | 250 (≈ 100 µg/mL) | 250 (≈ 100 µg/mL) | 250 (≈ 100 µg/mL) | 500 (≈ 200 µg/mL) | 250 (≈ 100 µg/mL) | 500 (≈ 200 µg/mL) | 500 (≈ 200 µg/mL) | 500 (≈ 200 µg/mL) | 500 (≈ 200 µg/mL) | 500 (≈ 200 µg/mL) | 250 (≈ 100 µg/mL) | 500 (≈ 200 µg/mL) | 250 (≈ 100 µg/mL) | 500 (≈ 200 µg/mL) | 500 (≈ 200 µg/mL) | 130 (≈ 52.1 µg/mL) | 130 (≈ 52.1 µg/mL) | 60 (≈ 24 µg/mL) | 130 (≈ 52.1 µg/mL) | MIC (Aspergillus niger [21]): 60 µM (≈ 24 µg/mL); MIC (Aspergillus flavus [22]): 60 µM (≈ 24 µg/mL); MIC (Aspergillus versicolor [23]): 250 µM (≈ 100 µg/mL); MIC (Fulvia fulva [24]): 60 µM (≈ 24 µg/mL); MFC (Talaromyces funiculosus [25]): 250 µM (≈ 100 µg/mL); MFC (Penicillium ochrochloron [26]): 250 µM (≈ 100 µg/mL); MFC (Trichoderma viride [27]): 130 µM (≈ 52.1 µg/mL); MFC (Aspergillus fumigatus [28]): 250 µM (≈ 100 µg/mL); MFC (Aspergillus niger [29]): 130 µM (≈ 52.1 µg/mL); MFC (Aspergillus flavus [30]): 130 µM (≈ 52.1 µg/mL); MFC (Aspergillus versicolor [31]): 500 µM (≈ 200 µg/mL); MFC (Fulvia fulva [32]): 130 µM (≈ 52.1 µg/mL)
COc1cc(Cc2n[nH]c(=S)n2C(C)C)c(S(=O)(=O)N(C)C)cc1OC | 380 (≈ 152 µg/mL) | 250 (≈ 100 µg/mL) | 630 (≈ 252 µg/mL) | 630 (≈ 252 µg/mL) | 630 (≈ 252 µg/mL) | 630 (≈ 252 µg/mL) | 630 (≈ 252 µg/mL) | 630 (≈ 252 µg/mL) | 380 (≈ 152 µg/mL) | 500 (≈ 200 µg/mL) | 630 (≈ 252 µg/mL) | 630 (≈ 252 µg/mL) | 630 (≈ 252 µg/mL) | 630 (≈ 252 µg/mL) | 630 (≈ 252 µg/mL) | 630 (≈ 252 µg/mL) | 130 (≈ 52.1 µg/mL) | 130 (≈ 52.1 µg/mL) | 10 (≈ 4.01 µg/mL) | 130 (≈ 52.1 µg/mL) | MIC (Aspergillus niger [21]): 130 µM (≈ 52.1 µg/mL); MIC (Aspergillus flavus [22]): 130 µM (≈ 52.1 µg/mL); MIC (Aspergillus versicolor [23]): 130 µM (≈ 52.1 µg/mL); MIC (Fulvia fulva [24]): 250 µM (≈ 100 µg/mL); MFC (Talaromyces funiculosus [25]): 250 µM (≈ 100 µg/mL); MFC (Penicillium ochrochloron [26]): 380 µM (≈ 152 µg/mL); MFC (Trichoderma viride [27]): 30 µM (≈ 12 µg/mL); MFC (Aspergillus fumigatus [28]): 250 µM (≈ 100 µg/mL); MFC (Aspergillus niger [29]): 380 µM (≈ 152 µg/mL); MFC (Aspergillus flavus [30]): 380 µM (≈ 152 µg/mL); MFC (Aspergillus versicolor [31]): 380 µM (≈ 152 µg/mL); MFC (Fulvia fulva [32]): 250 µM (≈ 100 µg/mL)
CCCCn1c(Cc2cc(OC)c(OC)cc2S(=O)(=O)N(C)C)n[nH]c1=S | 240 (≈ 99.5 µg/mL) | 240 (≈ 99.5 µg/mL) | 240 (≈ 99.5 µg/mL) | 240 (≈ 99.5 µg/mL) | 480 (≈ 199 µg/mL) | 240 (≈ 99.5 µg/mL) | 240 (≈ 99.5 µg/mL) | 480 (≈ 199 µg/mL) | 480 (≈ 199 µg/mL) | 480 (≈ 199 µg/mL) | 480 (≈ 199 µg/mL) | 240 (≈ 99.5 µg/mL) | 480 (≈ 199 µg/mL) | 240 (≈ 99.5 µg/mL) | 240 (≈ 99.5 µg/mL) | 480 (≈ 199 µg/mL) | 120 (≈ 49.7 µg/mL) | 120 (≈ 49.7 µg/mL) | 60 (≈ 24.9 µg/mL) | 120 (≈ 49.7 µg/mL) | MIC (Aspergillus niger [21]): 60 µM (≈ 24.9 µg/mL); MIC (Aspergillus flavus [22]): 60 µM (≈ 24.9 µg/mL); MIC (Aspergillus versicolor [23]): 240 µM (≈ 99.5 µg/mL); MIC (Fulvia fulva [24]): 120 µM (≈ 49.7 µg/mL); MFC (Talaromyces funiculosus [25]): 240 µM (≈ 99.5 µg/mL); MFC (Penicillium ochrochloron [26]): 480 µM (≈ 199 µg/mL); MFC (Trichoderma viride [27]): 120 µM (≈ 49.7 µg/mL); MFC (Aspergillus fumigatus [28]): 240 µM (≈ 99.5 µg/mL); MFC (Aspergillus niger [29]): 120 µM (≈ 49.7 µg/mL); MFC (Aspergillus flavus [30]): 240 µM (≈ 99.5 µg/mL); MFC (Aspergillus versicolor [31]): 480 µM (≈ 199 µg/mL); MFC (Fulvia fulva [32]): 240 µM (≈ 99.5 µg/mL)
